Results as given in ChEMBL document CHEMBL4270555, “Synthesis and biological evaluation of magnolol derivatives as melatonergic receptor agonists with potential use in depression” (Eur J Med Chem, 2018).
Calls of active or inactive are those of the source. No cut-off for these calls is given here.

Experiments:
[1] = Drug metabolism in Sprague-Dawley rat urine assessed as 2S,3S,4S,5R,6S)-6-(5,5'-diallyl-2'-((2S,3R,4S,5S,6R)-3,4,5-trihydroxy-6-(hydroxymethyl)tetrahydro-2H-pyran-2-yloxy)biphenyl-2-yloxy)-3,4,5-trihydroxytetrahydro-2H-pyran-2-carboxylic acid formation at 100 mg/kg, po by UPLC-IT-TOF-MS analysis; format: ADME, organism-based; settings: in vivo
Procedure, shortened: (§1)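 Male/unspecified SD rats (n = 6) housed individually in metabolic cages, dosed orally at 100.0 mg/kg; controls given 0.5% CMC-Na orally. Plasma, urine and faeces collected. LC-IT-TOF-MS on C18 column at 30 °C, formic acid (0.05%) water/acetonitrile gradient 5–100% B over 18 min, 0.2 mL/min; positive and negative ion modes with automatic MS/MS.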

[2] = Drug metabolism in Sprague-Dawley rat feces assessed as 5,5'-bis(1-hydroxyallyl)biphenyl-2,2'-diol formation at 100 mg/kg, po by UPLC-IT-TOF-MS analysis; format: ADME, organism-based; settings: in vivo
Procedure, shortened: (§2)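 Rats (n = 6) housed in metabolic cages received 100.0 mg/kg orally; controls received 0.5% CMC-Na. Plasma, urine and faeces were collected and analyzed by LC-IT-TOF-MS on a C18 column at 30 °C. Gradient 5–100% acetonitrile with 0.05% formic acid over 18 min at 0.2 mL/min; positive and negative ion MS/MS.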

[3] = Drug metabolism in Sprague-Dawley rat feces assessed as 5,5'-diallyl-2'-hydroxybiphenyl-2-yl hydrogen sulfate formation at 100 mg/kg, po by UPLC-IT-TOF-MS analysis; format: ADME, organism-based; settings: in vivo; procedure, shortened: as §2
[4] = system: Mus musculus; assay: Increase in ratio of 3,4-dihydroxyphenylacetic acid and 4-hydroxy-3-methoxyphenylacetic acid to dopamine level in Kunming mouse hypothalamus at 40 mg/kg, po treated for 7 days by HPLC-ECD analysis; format: functional, organism-based
Procedure, shortened: (§3)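 Male Kunming mice (18–20 g) given vehicle or 40 mg/kg for 7 days, then killed by cervical dislocation. Frontal cortex, hippocampus, striatum, hypothalamus and thalamus dissected on ice, homogenized in ice-cold 0.2 M perchloric acid with 0.1 mM EDTA, centrifuged 15,000 rpm, 20 min, 4 °C. Supernatant analysed by HPLC-ECD at +0.50 V; phosphate/octanesulfonate mobile phase pH 3.0 with 12% methanol. Levels in ng/g, mean ± SEM.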

[5] = Drug metabolism in Sprague-Dawley rat urine assessed as (2S,3S,4S,5R,6S)-6-(5,5'-diallyl-2'-methoxybiphenyl-2-yloxy)-3,4,5-trihydroxytetrahydro-2H-pyran-2-carboxylic acid formation at 100 mg/kg, po by UPLC-IT-TOF-MS analysis; format: ADME, organism-based; settings: in vivo; procedure, shortened: as §1
[6] = Drug metabolism in Sprague-Dawley rat plasma assessed as 5'-(1-hydroxyallyl)-5-(1-hydroxypropyl)-2'-((2S,3R,4S,5S,6R)-3,4,5-trihydroxy-6-(hydroxymethyl)tetrahydro-2H-pyran-2-yloxy)biphenyl-2-yl hydrogen sulfate formation at 100 mg/kg, po by UPLC-IT-TOF-MS analysis; format: ADME, organism-based; settings: in vivo; procedure, shortened: as §2
[7] = system: Mus musculus; assay: Decrease in dopamine level in Kunming mouse thalamus at 40 mg/kg, po treated for 7 days by HPLC-ECD analysis; format: functional, organism-based
Procedure, shortened: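 Male Kunming mice received vehicle or 40 mg/kg for 7 days, then were killed by cervical dislocation and the brain regions dissected on ice. Tissue was homogenized in ice-cold 0.2 M perchloric acid with 0.1 mM EDTA and centrifuged at 15,000 rpm, 20 min, 4 °C. Supernatant was analyzed by HPLC-ECD (+0.50 V; phosphate/octanesulfonate mobile phase, pH 3.0). Results in ng/g, mean ± SEM.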

[8] = system: Mus musculus; assay: Increase in 5-hydroxyindole-3-acetic acid level in Kunming mouse hippocampus at 40 mg/kg, po treated for 7 days by HPLC-ECD analysis; format: functional, organism-based; procedure, shortened: as §3
[9] = Drug metabolism in Sprague-Dawley rat plasma assessed as (2S,3S,4S,5R,6S)-6-(5,5'-diallyl-2'-methoxybiphenyl-2-yloxy)-3,4,5-trihydroxytetrahydro-2H-pyran-2-carboxylic acid formation at 100 mg/kg, po by UPLC-IT-TOF-MS analysis; format: ADME, organism-based; settings: in vivo; procedure, shortened: as §2
[10] = Drug metabolism in Sprague-Dawley rat feces assessed as (2S,3S,4S,5R,6S)-6-(5'-allyl-5-(1-hydroxyallyl)-2'-((2S,3R,4S,5S,6R)-3,4,5-trihydroxy-6-(hydroxymethyl)tetrahydro-2H-pyran-2-yloxy)biphenyl-2-yloxy)-3,4,5-trihydroxytetrahydro-2H-pyran-2-carboxylic acid formation at 100 mg/kg, po by UPLC-IT-TOF-MS analysis; format: ADME, organism-based; settings: in vivo; procedure, shortened: as §2
[11] = Drug metabolism in Sprague-Dawley rat feces assessed as (2S,3S,4S,5R,6S)-6-(5-acryloyl-2'-hydroxy-5'-(1-hydroxyallyl)biphenyl-2-yloxy)-3,4,5-trihydroxytetrahydro-2H-pyran-2-carboxylic acid formation at 100 mg/kg, po by UPLC-IT-TOF-MS analysis; format: ADME, organism-based; settings: in vivo; procedure, shortened: as §2
[12] = system: Mus musculus; assay: Increase in ratio of 5-hydroxyindole-3-acetic acid to 5-hydroxytryptamine level in Kunming mouse hypothalamus at 40 mg/kg, po treated for 7 days by HPLC-ECD analysis; format: functional, organism-based; procedure, shortened: as §3
[13] = Drug metabolism in Sprague-Dawley rat urine assessed as 1-(2'-hydroxy-5'-(1-hydroxyallyl)-6-((2S,3R,4S,5S,6R)-3,4,5-trihydroxy-6-(hydroxymethyl)tetrahydro-2H-pyran-2-yloxy)biphenyl-3-yl)prop-2-en-1-one formation at 100 mg/kg, po by UPLC-IT-TOF-MS analysis; format: ADME, organism-based; settings: in vivo; procedure, shortened: as §1
[14] = system: Rattus norvegicus; assay: Toxicity in Sprague-Dawley rat assessed as change in behaviour at 2000 mg/kg, po measured continuously for first 4 hrs followed by measured every hour for next 24 hrs and at 6 hrs intervals for following 48 hrs post dose; format: organism-based; settings: in vivo
Procedure, shortened: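 Followed OECD 425 in adult SD rats (180–220 g), three groups of six. Vehicle control received 0.5% CMC-Na orally; separate male and female groups received 2000 mg/kg orally. Endpoints observed: behaviour, breathing, cutaneous effects, sensory nervous system responses, gastrointestinal effects and deaths.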

[15] = Drug metabolism in Sprague-Dawley rat feces assessed as (2S,3S,4S,5R,6S)-3,4,5-trihydroxy-6-(5-(1-hydroxyallyl)-5'-(1-hydroxypropyl)-2'-((2S,3R,4S,5S,6R)-3,4,5-trihydroxy-6-(hydroxymethyl)tetrahydro-2H-pyran-2-yloxy)biphenyl-2-yloxy)tetrahydro-2H-pyran-2-carboxylic acid formation at 100 mg/kg, po by UPLC-IT-TOF-MS analysis; format: ADME, organism-based; settings: in vivo; procedure, shortened: as §2
[16] = system: Mus musculus; assay: Increase in norepinephrine level in Kunming mouse thalamus at 40 mg/kg, po treated for 7 days by HPLC-ECD analysis; format: functional, organism-based; procedure, shortened: as §3
[17] = system: Mus musculus; assay: Increase in norepinephrine level in Kunming mouse hypothalamus at 40 mg/kg, po treated for 7 days by HPLC-ECD analysis; format: functional, organism-based; procedure, shortened: as §3
[18] = Drug metabolism in Sprague-Dawley rat urine assessed as 5,5'-bis(1-hydroxyallyl)biphenyl-2,2'-diol formation at 100 mg/kg, po by UPLC-IT-TOF-MS analysis; format: ADME, organism-based; settings: in vivo; procedure, shortened: as §1
[19] = Drug metabolism in Sprague-Dawley rat urine assessed as 5-allyl-5'-(1-hydroxyallyl)-2'-((2S,3R,4S,5S,6R)-3,4,5-trihydroxy-6-(hydroxymethyl)tetrahydro-2H-pyran-2-yloxy)biphenyl-2-yl hydrogen sulfate formation at 100 mg/kg, po by UPLC-IT-TOF-MS analysis; format: ADME, organism-based; settings: in vivo; procedure, shortened: as §1
[20] = Drug metabolism in Sprague-Dawley rat plasma assessed as (2S,3R,4S,5S,6R)-2-(5'-allyl-2'-hydroxy-5-(1-hydroxyallyl)biphenyl-2-yloxy)-6-(hydroxymethyl)tetrahydro-2H-pyran-3,4,5-triol formation at 100 mg/kg, po by UPLC-IT-TOF-MS analysis; format: ADME, organism-based; settings: in vivo; procedure, shortened: as §2

What does the source list for `C=CCc1ccc(O)c(-c2cc(CC=C)ccc2O[C@@H]2O[C@H](CO)[C@@H](O)[C@H](O)[C@H]2O)c1`?
Drug metabolism [1]: Metabolite_Detected; Drug metabolism [2]: Metabolite_Detected; Drug metabolism [3]: Metabolite_Detected; Activity [4]: Active; Drug metabolism [5]: Metabolite_Detected; Drug metabolism [6]: Metabolite_Notdetected; Activity [7]: Active; Activity [8]: Active; Drug metabolism [9]: Metabolite_Notdetected; Drug metabolism [10]: Metabolite_Detected; Drug metabolism [11]: Metabolite_Notdetected; Activity [12]: Active; Drug metabolism [13]: Metabolite_Detected; Activity [14]: Non-Toxic; Drug metabolism [15]: Metabolite_Detected; Activity [16]: Active; Activity [17]: Active; Drug metabolism [18]: Metabolite_Detected; Drug metabolism [19]: Metabolite_Notdetected; Drug metabolism [20]: Metabolite_Notdetected
